Compounds with a hit are over-represented: about 3.9% of the library has one in this group of screens.
FID counter: counter-screen for HCV NS3 helicase inhibitors: DNA intercalator displacement | DNA fluorescent intercalator displacement, fluorescence | 0.17% of 290,000 active | inhibition, % at 7.9 µM; in the data active means inhibition above about 37%;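 further: higher means more ethidium bromide displaced from hairpin DNA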
core dimer inh: blocks dimerization of HCV core protein | 0.33% of 300,000 active | inhibition, % at 5 µM | TR-FRET GST/Flag-core106 dimerization, 1536-well;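 active means inhibition above the mean of all tested compounds plus 3 SD, set per screening campaign, cut at about 45% in these data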
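Assay system: Tagged HCV core106 pair (GST and Flag) | Buffer or medium: KF-containing HEPES buffer, pH 7.45, DTT, CHAPS, BSA | Also added: Eu donor and XL665 acceptor anti-tag antibodies | Dosing: One concentration, 5 µM, in 0.5% DMSO | Timing: 4 h at 22.5 °C | Technique: TR-FRET 671 and 617 nm emission | Repeats: Singlicate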
HSF1 activator: increases HSF-1 driven luciferase reporter signal. activation, % at 9 µM. NIH3T3-HGL HSF-1 luciferase reporter, MG132, 8 h; 100% = twice DMSO control signal. AID 504408. 1.7% of 300,000 active;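 active means mean replicate activation of at least 50% with a set share of replicates each reaching 50%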
HSP90 refold inh: blocks HSP90-mediated luciferase refolding in reticulocyte lysate; Rabbit reticulocyte lysate, luciferase refolding luminescence, 3 h; inhibition, % at 5.6 µM; 0.91% of 290,000 active; AID 1789;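 active means inhibition above the screen-wide mean plus 3 SD, computed separately per campaign, cut at about 16% in these data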;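 further: inhibitors lower the luminescence because luciferase stays unfolded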
HSF1 inh: HSF1 inhibition; activity change, negative = inhibition, % at 7.5 µM (by protocol); 0.77% of 300,000 active; NIH3T3-HGL HSE-luciferase, MG132-induced, luminescence 8 h; hits give low values;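 active means more than half of replicate wells show activity change below -50%, luminescence cut by over half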;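 further: luciferase reports HSF-1 transcriptional activity via heat shock element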
NS3 helicase inh: HCV NS3 helicase inhibition; AID 1800; inhibition, % at 10.9 µM; NS3 helicase DNA unwinding, Cy5 molecular beacon fluorescence; 0.56% of 290,000 active;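 active means inhibition above the mean of all tested compounds plus 3 SD, set per campaign, cut at about 35% in these data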
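assay system = NS3 helicase fragment of HCV | buffer or medium = MOPS pH 6.5, MgCl2, DTT, Tween20, BSA | timing = 60 min unwinding reaction at 25 °C after ATP addition | signal = Cy5 beacon fluorescence read at start and 1 h | read-out basis = % inhibition of unwinding | control set = low DMSO, high thioflavine S at 110 µM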
Large screens that a line does not name were inactive.

CC(=O)C(C(c1ccccc1)c1c[nH]c2ccccc12)[N+](=O)[O-] (centres undefined)	none
CCOC(=O)c1cnc2c(CC)cccc2c1NCCN1CCOCC1	none
O=C(NCc1cccc(Br)c1)C1CC(c2ccc(C(F)(F)F)cc2)=NO1 (centres undefined)	none (no result: FID counter, HSP90 refold inh, NS3 helicase inh)
COc1cccc(CNc2ccc(S(N)(=O)=O)cc2)c1OC	HSF1 inh -56.5
CCc1nnc(N/N=C\c2ccc(OC(C)=O)c(OC)c2)n1N	HSF1 inh inconclusive
Cc1cc(C)n(-c2nc3ccccc3nc2N2CCN(C(=O)c3ccc(F)cc3)CC2)n1	HSF1 activator 62.2
CCn1nnc(NC(=O)c2sc3ccccc3c2Cl)n1	HSF1 activator 74
CCCn1cc(SCC(=O)Nc2nnc(C)s2)c2ccccc21	none
CCC(=O)Nc1cc(SCCO)cc([N+](=O)[O-])c1	none
O=C(N1CCOCC1)C12CCC3CC(CC(C3)C1)C2	HSF1 inh -54
Cc1cc(C)n(-c2ccc(C(=O)N3CC(C)OC(C)C3)cc2)n1 (centres undefined)	none
Cc1onc(-c2ccccc2)c1C(=O)N/N=C/c1cn(C)c2ccccc12	none
C=CCN1C(=O)C(Cc2ccc(Br)cc2)S/C1=N\N=C\c1ccco1 (centres undefined)	none
COc1ccc(C2=NCCn3nc4cc([N+](=O)[O-])ccc4c32)cc1	HSF1 inh -66.0 (no result: FID counter, HSP90 refold inh, NS3 helicase inh)
CC(=O)NCCc1ccc(S(=O)(=O)Nc2ccc(NC(=O)c3ccc(F)cc3)cc2)cc1	none
COCCn1c(C)cc(C2=NNC(=NC3CC3)SC2)c1C	HSP90 refold inh 70, HSF1 inh -64
COc1ccc(N(C(=O)c2cnccn2)C(C(=O)NC2CCCCC2)c2cc(OC)c(OC)c(OC)c2)cc1 (centres undefined)	none
Cc1cc(C)c2c(c1)[C@@H]1C=CC[C@@H]1[C@H](c1ccc(S(=O)(=O)N3CCOCC3)cc1)N2	core dimer inh 84.4 (no result: HSF1 activator, HSF1 inh)
O=C(CCC1CCCCC1)Nc1ccccc1-c1ccccc1	none
CC(C)(C)NC(=O)CSc1ncnc2c1nnn2Cc1ccccc1Cl	HSF1 activator 112.3
CS(=O)(=O)Oc1ccc(Br)c2cccnc12	none
CCOC(=O)c1c(NC(=O)CSc2nc3ccccc3o2)sc(C)c1C	HSF1 activator 144
COc1cc(C(=O)NCCSc2ccc(F)cc2)cc(OC)c1OC	HSF1 activator 65.6
COC(=O)/C(=C1/Oc2cc(C)oc(=O)c2S1)C(F)(F)F	HSF1 inh -78.9
COc1ccc(C(=O)N2CCN(C(=O)CC(C)C)CC2)cc1OC	none
COc1cc(NC(=O)Cc2cccs2)ccc1-n1cnnn1	HSF1 activator 75.5
O=[N+]([O-])c1ccc(CSc2nc3ccccc3o2)cc1	HSF1 activator 116.9
CCCCOc1ccc(N(CC(=O)NCCOC)C(=O)CCC(=O)Nc2ccccn2)cc1	none
COc1cccc(-c2nc(=S)c3c(n2Cc2ccco2)CCCC3)c1	HSF1 activator 124
COC(=O)c1ccc(COc2ccc3ccc(=O)oc3c2)o1	none (no result: core dimer inh)
COc1cc(SC)ccc1C(=O)Nc1ccccc1	none
CCCN(CCC)C(=O)c1cc(-c2ccc3c(c2)OCO3)nc2ccccc12	core dimer inh 55.9
Cc1cnc(NC(=O)c2cccs2)s1	HSF1 activator 83
CC(C)c1ccc(NC(=O)C2CC(=O)Nc3nc4ccccc4n32)cc1 (centres undefined)	none
Cc1ccc(/C=C2/NC(=O)N(Cc3ccc(Br)cc3)C2=O)o1	HSF1 activator 59
COc1ccc(-c2cc(-c3ccccc3)c(C#N)c(S(C)(=O)=O)n2)cc1	HSF1 activator 71
CC(C)C1N=C(c2ccc3c(c2)OCO3)CC(c2ccccc2O)N1 (centres undefined)	HSF1 activator 75
O=C1NN(c2ccc(F)cc2)C(=O)/C1=C\C=C\c1ccco1	none
CCOc1cc(/C=C\[N+](=O)[O-])ccc1OCC(=O)N1CCOCC1	HSF1 activator 310.5
O=S(=O)(NCCO)c1ccc2c(c1)Cc1cc(S(=O)(=O)NCCO)ccc1-2	none
Cc1c2cc[n+](CCN3CCCCC3)cc2c(C)c2c1[nH]c1ccc(O)cc12	none (no result: FID counter, core dimer inh, HSP90 refold inh, NS3 helicase inh)
O=C(/C=C/c1ccc(F)cc1)Nc1nc2ccccc2[nH]1	HSF1 activator 55
Cc1cc(C(=O)OCC(=O)c2cccc([N+](=O)[O-])c2)c2cccc(C)c2n1	core dimer inh 88
CCCn1ncc(CN2CCC(C(=O)Nc3cccc(-c4cccc(F)c4)c3)CC2)c1C	FID counter 44
CCOc1ccc2c(c1)[N+](C)(C)C(C)(C)C=C2C	HSF1 inh -79.9
O=C(CN(c1cccc(C(F)(F)F)c1)S(=O)(=O)c1ccc(Cl)c([N+](=O)[O-])c1)NCc1ccccc1	none
C=CCNC(=O)NC(=O)COC(=O)/C(C#N)=C/c1ccc(OC)cc1	none
O=C(NCC(c1cccs1)N1CCOCC1)c1cc([N+](=O)[O-])cc([N+](=O)[O-])c1 (centres undefined)	none
C#CCNC(=O)/C=C/c1ccc(OC)cc1	none
N#Cc1nccnc1N1CCN(C(=O)Nc2ccccc2)CC1	none
Cc1sc(NC(=O)Cn2[nH]c(=O)c3ccccc3c2=O)nc1-c1ccccc1	core dimer inh 49.3
Cc1ccc2[nH]c(=O)c(CN(C(=O)c3cccc([N+](=O)[O-])c3)C(C)C)cc2c1	HSF1 inh -57
O=C(COC(=O)C12CC3CC(CC(C3)C1)C2)NCCCc1ccccc1	none
COc1ccc2[nH]c(=O)c(CN(Cc3nnnn3Cc3ccco3)C3CCCCC3)cc2c1	NS3 helicase inh 42.2
C/C(=N\NC(=O)c1ccc(F)cc1)c1ccc(N2CCOCC2)cc1	none
O=c1c(-c2nc3ccccc3o2)c2oc3ccccc3n2c2ccccc12	none (no result: core dimer inh)
Cc1c(C#N)c(O)[nH]c(=O)c1N=Nc1ccc(Cl)c(C(=O)O)c1	none
Cc1ccc(/C=C/C(=O)N2CCCC(C)C2)cc1 (centres undefined)	HSF1 activator 65
Cc1ccc(O)c(NC(=O)C2CCCCC2)c1	HSF1 activator 68.4
S=C(NCc1cccc(Cl)c1)NCc1ccco1	none (no result: core dimer inh)
Cc1cc(C(=O)NCCCn2ccnc2)sc1-c1ccccc1	none
CC1CCc2c(sc(NC(=O)/C=C/c3cccs3)c2C(=O)O)C1 (centres undefined)	none
Cn1c(-c2ccc(C=O)s2)nc2ccccc21	none
CCC(C)[C@H](NC(=O)NCc1cccc(OC)c1)C(=O)O (some centres undefined)	HSF1 inh -83.0
NC(=O)Cc1ccc(C(=O)c2ccc(Cl)cc2)s1	HSF1 inh -63.8
COc1cccc(Nc2ncnc3sc(C)cc23)c1	HSF1 activator 69.4
Oc1ccccc1/C=N/Nc1nc2ccccc2o1	none
Cc1ccc(O)c(C(=O)c2cnn(-c3ccccc3)c2)c1	none
Cc1ccc(-c2[nH]c3ccccc3c2C(C[N+](=O)[O-])c2ccco2)cc1 (centres undefined)	HSF1 activator 70.2
CNc1c(NS(=O)(=O)c2ccc(Br)cc2)c(=O)oc2ccccc12	none
Cc1ccccc1/C=N/Nc1ccnc2cc(Cl)ccc12	none
CCCNC(=O)NC(=O)CSc1cccc(C(F)(F)F)c1	HSF1 activator 77
